In the library only some 4.1% were active in any assay of this set; here they are far more common.
SMARCA2 act – SMARCA2 (BRM) function activators, primary screen, cell-based, luminescence, high throughput. MG213 cells, MMTV-luciferase reporter, dexamethasone, overnight. activation, % at 9.1 µM. actives 1% (n = 370,000). AID 652017, 2013; in the data active = activation above about 7.8%;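 also: 0% = vehicle wells and 100% = reference activator wells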
MPTP inh – mitochondrial permeability transition pore inhibitors, primary screen, biochemical, isolated mouse mitochondria, absorbance | actives 1.4% (n = 360,000) | AID 602449, 2012 | Ca2+ swelling absorbance, 30 min | inhibition, % at 10 µM;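 active = inhibition of 50% or more, scaled per plate between neutral and stimulator controls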;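 also: 0% = DMSO wells given calcium and 100% = 1 mM EGTA wells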
ATG4B inh – ATG4B protease inhibitors, primary screen, biochemical, fluorescence, uHTS; Cysteine protease ATG4B (Homo sapiens), Q9Y4P1; ATG4B cleavage of LC3-PLA2, NBD-HPC fluorescence, 1 h; inhibition, % at 8.33 µM; actives 0.51% (n = 340,000); in the data active = inhibition above about 40%
Target sequence (Q9Y4P1 whole entry, looked up): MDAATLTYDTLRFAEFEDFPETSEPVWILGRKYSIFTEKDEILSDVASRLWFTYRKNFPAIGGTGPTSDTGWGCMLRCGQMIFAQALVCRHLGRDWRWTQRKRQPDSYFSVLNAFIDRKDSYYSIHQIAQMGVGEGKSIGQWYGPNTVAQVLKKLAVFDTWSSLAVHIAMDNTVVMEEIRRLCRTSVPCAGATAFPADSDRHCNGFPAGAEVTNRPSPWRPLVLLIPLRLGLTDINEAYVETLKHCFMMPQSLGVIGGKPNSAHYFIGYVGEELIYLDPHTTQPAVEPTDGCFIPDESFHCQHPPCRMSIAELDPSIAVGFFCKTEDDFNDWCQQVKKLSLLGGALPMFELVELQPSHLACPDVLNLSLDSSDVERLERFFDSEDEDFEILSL
MC4R ag barr – MC4R agonists recruiting beta-arrestin, primary screen, cell-based, luminescence, agonist arm of biased-ligand search; Melanocortin receptor 4 (Homo sapiens), P32245; U2OS MC4R beta-arrestin complementation; percent of melanotan II response, DMSO zero; activation, % at 8.9 µM; actives 0.98% (n = 360,000); AID 540308, 2011;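 active = activation above a per-plate cutoff, the mean activation of sample wells on that plate plus 3 SD, cut at about 8% in these data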
MC4R antagonist – MC4R antagonists of cAMP signaling, primary screen, cell-based, TR-FRET, antagonist arm of biased-ligand search; Melanocortin receptor 4 (Homo sapiens), P32245; MC4R-expressing cells, MTII-stimulated cAMP, LANCE TR-FRET; inhibition, % at 6.5 µM; actives 0.48% (n = 360,000); AID 540295, 2011;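 active = inhibition above its plate's cutoff, the mean of tested wells on that plate plus 3 SD, cut at about 29% in these data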;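 also: 0% = Melanotan II alone and 100% = Melanotan II plus saturating MCL0020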
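Assay system: U2OS cells stably expressing human melanocortin 4 receptor (MC4R) / Dosing: 6.5 µM / Timing: compound 30 min, challenge 1 h, detection 1 h / Measured by: Eu-cAMP/anti-cAMP TR-FRET, emission 671 nm / Replicates: singlicate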
SMARCA2 act conf – SMARCA2 (BRM) function activators, confirmation, cell-based, luminescence, triplicate. shares compounds with SMARCA2 act. activation, % at 9.1 µM. actives 30% (n = 3,500). MG213 cells, MMTV-luciferase with dexamethasone, overnight; MG213 cells expressing E1A, Rb sequestered; DMSO wells 0%, reference activator 100%;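 active = activation above its plate's cutoff, the mean activation of tested wells plus 3 SD, cut at about 7.9% in these data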
VP16 Luc act – GAL4-VP16 luciferase reporter activation, counter-screen for SMARCA2 (BRM) activator project, cell-based, pG5luc, luminescence, high throughput; shares compounds with SMARCA2 act; actives 41% (n = 3,500); activation, % at 9.1 µM; AID 686939, 2013; HEK293 GAL4-VP16 pG5luc reporter; scaled: DMSO wells 0%, SAHA wells 100%;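 active = activation above the solvent-only control well mean plus 3 SD, averaged across control plates, cut at about 5.2% in these data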
* = called active by the depositor; · = no result shown.

SMILES | SMARCA2 act | MPTP inh | ATG4B inh | MC4R ag barr | MC4R antagonist | SMARCA2 act conf | VP16 Luc act
COc1ccc(/C=N\NC(=O)Cc2cccs2)c(OC)c1OC | 3 | · | · | · | · | · | ·
COc1ccc(CNCCC2(Cc3ccccc3)CC(C)N(C)CC2C)cc1OC (stereo unspecified) | 8.3* | -2 | -7 | -3 | -1 | 5 | 2
O=C1c2cccc3c(N4CCCCC4)ccc(c23)C(=O)N1CCO | 8.5* | 0 | -13 | -1 | -30 | 7.8* | 8.6*
Cn1sc(NC(=O)c2ccc(Cl)cc2)nc1=O | 8.4* | -4 | -9 | -2 | 5 | 3 | 11*
CS(=O)(=O)c1ccc2nc(NC(=O)c3ccco3)sc2c1 | 9.9* | -1 | -5 | -1 | -3 | 11* | 12*
COc1ccc(Nc2nc(N)nc(C(F)(F)F)n2)c(OC)c1 | 0 | 1 | -8 | -2 | 0 | · | ·
Cc1cc2nc(-c3ccc(F)cc3)c(Cc3cccc(Cl)c3)n2c(C)c1Br | -4 | 1 | · | · | · | · | ·
OC(COCc1ccccc1)CN1CCc2ccccc2C1 (stereo unspecified) | -1 | 1 | -7 | -1 | 3 | · | ·
Cc1cc(OCC(=O)NNC(=O)c2ccncc2)cc(C)c1Cl | 5 | -1 | 7 | -1 | 1 | · | ·
Brc1ccc2c(c1)-c1ccccc1C1=NCCN12 | 1 | 0 | · | -1 | -6 | · | ·
COCCNS(=O)(=O)c1ccc(F)c(OC)c1 | 14* | -2 | 5 | 2 | 17 | -1 | 1
CC(C)N(c1cc(=O)nc2ccccn12)C(C)C | 2 | · | · | · | · | · | ·
O=[N+]([O-])c1ccc2nc(NS(=O)(=O)c3ccccc3[N+](=O)[O-])sc2c1 | 2 | 23 | 2 | -1 | 1 | · | ·
Cc1ccc(Nc2nc(COC(=O)COc3ccc(C=O)cc3)cs2)cc1 | 9.8* | -1 | 4 | 2 | 4 | 8.1* | 9.0*
Cc1ccccc1N1CCN(S(=O)(=O)c2ccc3c(c2)n(C)c(=O)c(=O)n3C)CC1 | 2 | · | · | · | · | · | ·
C/C(=N/NC(=O)c1ccco1)c1cccc(NC(=O)c2ccc(C)o2)c1 | 8.8* | -2 | 5 | -2 | 1 | -1 | 3
COc1ccc(C(=O)NCC2(c3ccc(OC)c(OC)c3)CCCC2)cc1OC | 8.9* | 2 | · | 1 | 11 | -1 | -1
O=C(COC(=O)c1cccc(NC(=O)c2ccco2)c1)c1ccc(Br)cc1 | 8.1* | 14 | 24 | 0 | 20 | 9.5* | 4
Cc1ccc2oc(-c3ccccc3)nc2c1 | 5 | -2 | 3 | 1 | -3 | · | ·
O=C(NC1CCCC1)C(c1ccc(F)cc1)N1CCC(O)(c2ccc(Cl)cc2)CC1 (stereo unspecified) | 13* | -1 | · | · | · | -1 | -1
Cc1cccc(N=C2NC(=O)/C(=C/c3cccnc3)S2)c1 | 0 | 4 | 1 | -2 | 13 | · | ·
CC(C)Cc1cc(C(=O)NCc2cccs2)no1 | 13* | 1 | -4 | 2 | 19 | 7 | 14*
Fc1cccc(Cl)c1CSc1nnc2ccccn12 | 8.6* | 1 | -7 | -2 | 8 | 7 | 3
CC(=O)N1CCn2c3c(c(=O)c4cc(C)ccc42)CCC31 (stereo unspecified) | 3 | -3 | -7 | -1 | 1 | · | ·
Cc1ccsc1/C=C1\SC(N)=NC1=O | 3 | -5 | 7 | -2 | -18 | · | ·
SMILES | SMARCA2 act | MPTP inh | ATG4B inh | MC4R ag barr | MC4R antagonist | SMARCA2 act conf | VP16 Luc act
CCCCOCC1CN(CCCC)S(=O)(=O)c2c(cccc2Sc2ccc(OC)c(OC)c2)O1 (stereo unspecified) | -2 | · | · | · | · | · | ·
C=CCOC(=O)C1=C(C)N=c2sc(=C3C(=O)N(CC(=O)O)c4ccccc43)c(=O)n2C1c1ccc(OC)cc1 (stereo unspecified) | -1 | · | · | · | · | · | ·
COc1ccc(N=Cc2nc(-c3ccco3)oc2O)cc1 | 8.8* | 0 | -1 | 0 | -7 | 9.9* | 4
COc1cc(OCc2ccccc2)c2c(CCC(=O)O)cc(=O)oc2c1 | 8.5* | 0 | 7 | -1 | 2 | -2 | 1
COc1ccc(C(=O)Cn2c(=N)n(C)c3ccccc32)cc1 | 5 | 0 | -8 | -2 | -4 | · | ·
COc1ccc2c(c1)CCCN2C(=O)C1CCCN(S(=O)(=O)c2ccc(C(C)(C)C)cc2)C1 (stereo unspecified) | -6 | · | · | · | · | · | ·
O=C(N/N=C/c1cccc(F)c1)c1csc2c1CCCC2 | 5 | -1 | 7 | 0 | 9 | · | ·
COc1ccccc1C(=O)NC1CCCCCCC1 | 8.0* | 0 | -7 | -1 | -2 | 5 | 3
CCCCOC(=O)Nc1nnc(C(C)C)s1 | 8.0* | -2 | 6 | 2 | 22 | 8.6* | 10.0*
CN(C)CCN(C(=O)c1ccco1)c1nc2cc3c(cc2s1)OCCO3 | 9.7* | -1 | 0 | 0 | 4 | 2 | 4
COc1cccc(CNS(=O)(=O)c2c(C)[nH]c(C)c2C(=O)N2CCCCC2)c1 | 13* | -2 | 0 | 0 | 6 | -2 | 0
CCCOc1ccc(C(=O)N2CCC(Oc3cccnc3)CC2)cc1 | 0 | · | · | · | · | · | ·
Oc1cccc(Nc2ncnc3c2oc2ccccc23)c1 | 8.3* | 0 | -15 | -2 | 13 | 12* | 9.1*
CC1(C(=O)Nc2ccc(Cl)c(Cl)c2)CCN1C(=O)C1CCCCC1 (stereo unspecified) | -7 | 1 | · | 2 | -3 | · | ·
O=C1NC2c3c(I)sc(I)c3C(=O)C2O1 (stereo unspecified) | 8.7* | 1 | -6 | -3 | 21 | -4 | 0
Nc1nc2c(ncn2[C@@H]2O[C@H](C(=O)NCC(c3ccccc3)c3ccccc3)[C@@H](O)[C@H]2O)c(=O)[nH]1 | -5 | · | · | · | · | · | ·
Cc1ccc(NC(=O)C2CCN(c3ncccn3)CC2)cc1C | -1 | · | · | · | · | · | ·
CCOc1ccc(NC(=S)NC(=O)c2ccco2)cc1 | 10* | 2 | -3 | -2 | -4 | 2 | 11*
O=C(Cn1c(-c2cncs2)nc2ccccc21)NC1CCCCC1 | -5 | · | · | · | · | · | ·
Cc1[nH]c(C)c(S(=O)(=O)Nc2ccccc2Cl)c1C(=O)N1CCCC1 | 0 | -1 | -1 | 0 | 1 | · | ·
O=C(N/N=C/c1ccccc1F)c1csc2c1CCCC2 | 12* | -1 | 9 | 0 | 3 | 8.6* | 10*
Cn1c(C(=O)N2CCN(Cc3ccccc3)CC2)cc2c(=O)n(C)c3ccccc3c21 | 8.9* | -1 | -14 | -1 | 6 | 4 | 0
Oc1ccccc1C=NCCN=Cc1ccccc1O | -2 | -4 | 9 | 2 | 12 | · | ·
COC(=O)[C@]12CCCCC=C1N(Cc1ccc(OC)cc1)C(=O)[C@@H]2CC(=O)N1CCN(C(=O)c2ccco2)CC1 | -1 | · | · | · | · | · | ·

From PubChem BioAssay
